From ChEMBL document CHEMBL4425163, “Structure elucidation of anti-methicillin resistant Staphylococcus aureus (MRSA) flavonoids from balsam poplar buds” (Bioorg Med Chem, 2016)
≈ marks a conversion by molar mass, not a printed value.

Experiments:
Staphylococcus aureus [1] = assay: Antibacterial activity against Staphylococcus aureus ATCC 25923 incubated […] by microdilution resazurin assay; format: functional
Staphylococcus aureus [2] = assay: Antibacterial activity against methicillin resistant Staphylococcus aureus clinical isolate 7 incubated […] by microdilution resazurin assay; format: functional
Staphylococcus aureus [3] = assay: Antibacterial activity against methicillin resistant Staphylococcus aureus clinical isolate 8 incubated […] by microdilution resazurin assay; format: functional
Staphylococcus aureus [4] = assay: Antibacterial activity against methicillin resistant Staphylococcus aureus clinical isolate 10 incubated […] by microdilution resazurin assay; format: functional
Staphylococcus aureus [5] = assay: Antibacterial activity against methicillin resistant Staphylococcus aureus clinical isolate 1 incubated […] by microdilution resazurin assay; format: functional
Staphylococcus aureus [6] = assay: Antibacterial activity against methicillin resistant Staphylococcus aureus clinical isolate 2 incubated […] by microdilution resazurin assay; format: functional
Staphylococcus aureus [7] = assay: Antibacterial activity against methicillin resistant Staphylococcus aureus clinical isolate 3 incubated for 7 to 14 days by microdilution resazurin assay
Staphylococcus aureus [8] = assay: Antibacterial activity against methicillin resistant Staphylococcus aureus clinical isolate 4 incubated for 7 to 14 days by microdilution resazurin assay
Staphylococcus aureus [9] = assay: Antibacterial activity against methicillin resistant Staphylococcus aureus clinical isolate 5 incubated […] by microdilution resazurin assay; format: functional
Staphylococcus aureus [10] = assay: Antibacterial activity against methicillin resistant Staphylococcus aureus clinical isolate 6 incubated […] by microdilution resazurin assay; format: functional
Staphylococcus aureus [11] = assay: Antibacterial activity against methicillin resistant Staphylococcus aureus clinical isolate 9 incubated […] by microdilution resazurin assay; format: functional
[12] = Cytotoxicity against human WS1 cells by resazurin reduction assay; format: cell-based
How it was run: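 WS1 human fibroblast line; resazurin reduction test, slightly modified from an earlier method. Etoposide served as positive control.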

[13] = Staphylococcus aureus, ATCC 25923, read-out: MIC
[14] = Staphylococcus aureus, isolate 1, read-out: MIC
[15] = Staphylococcus aureus, isolate 2, read-out: MIC
[16] = Staphylococcus aureus, isolate 5, read-out: MIC
[17] = Staphylococcus aureus, isolate 6, read-out: MIC
[18] = Staphylococcus aureus, isolate 7, read-out: MIC
[19] = Staphylococcus aureus, isolate 8, read-out: MIC
[20] = Staphylococcus aureus, isolate 9, read-out: MIC
[21] = Staphylococcus aureus, isolate 10, read-out: MIC

Row | Compound | MIC (Staphylococcus aureus [1]; [13]) [µM] | MIC (Staphylococcus aureus [5]; [14]) [µM] | MIC (Staphylococcus aureus [6]; [15]) [µM] | MIC (Staphylococcus aureus [7]) [µM] | MIC (Staphylococcus aureus [8]) [µM] | MIC (Staphylococcus aureus [9]; [16]) [µM] | MIC (Staphylococcus aureus [10]; [17]) [µM] | MIC (Staphylococcus aureus [2]; [18]) [µM] | MIC (Staphylococcus aureus [3]; [19]) [µM] | MIC (Staphylococcus aureus [11]; [20]) [µM] | MIC (Staphylococcus aureus [4]; [21]) [µM] | IC50 ([12]; Homo sapiens, WS1) [µM] | further results
1 | O=C(CCc1ccccc1)c1c(O)cc2c(c1O)CC(O)C(c1ccc(O)cc1)O2 (stereo in doubt; (+)-17) | 50 (≈ 20.3 µg/mL) | – | – | – | – | – | – | – | – | – | – | – | MIC (Staphylococcus aureus [2]): 50 µM (≈ 20.3 µg/mL); MIC (Staphylococcus aureus [3]): 50 µM (≈ 20.3 µg/mL); MIC (Staphylococcus aureus [4]): >50 µM
2 | COc1cc(O)c(C(=O)CCc2ccc(O)cc2)c(O)c1C/C=C/c1ccc(O)cc1 | > 50 | > 50 | 50 (≈ 21 µg/mL) | 50 (≈ 21 µg/mL) | 50 (≈ 21 µg/mL) | 50 (≈ 21 µg/mL) | 50 (≈ 21 µg/mL) | 50 (≈ 21 µg/mL) | 50 (≈ 21 µg/mL) | > 50 | 50 (≈ 21 µg/mL) | > 10 | –
3 | COc1ccc(CCC(=O)c2c(O)cc(O)c(C/C=C/c3ccc(O)cc3)c2O)cc1 | > 50 | 50 (≈ 21 µg/mL) | 25 (≈ 10.5 µg/mL) | 13 (≈ 5.47 µg/mL) | 13 (≈ 5.47 µg/mL) | 13 (≈ 5.47 µg/mL) | 25 (≈ 10.5 µg/mL) | 25 (≈ 10.5 µg/mL) | 25 (≈ 10.5 µg/mL) | 25 (≈ 10.5 µg/mL) | 25 (≈ 10.5 µg/mL) | > 10 | –
4 | COc1cc(O)c(C(=O)CCc2ccc(O)cc2)c2c1CCC(c1ccc(O)cc1)O2 (centres undefined) | > 50 | > 50 | 50 (≈ 21 µg/mL) | > 50 | > 50 | > 50 | 50 (≈ 21 µg/mL) | 50 (≈ 21 µg/mL) | > 50 | > 50 | > 50 | > 10 | –
5 | COc1ccc(CCC(=O)c2c(O)c(C/C=C/c3ccc(O)cc3)c(O)c3c2O[C@@H](c2ccc(O)cc2)[C@H](C/C=C/c2ccc(O)cc2)C3)cc1 (racemic) | 13 (≈ 8.9 µg/mL) | 6 (≈ 4.11 µg/mL) | 6 (≈ 4.11 µg/mL) | 3 (≈ 2.05 µg/mL) | 13 (≈ 8.9 µg/mL) | 13 (≈ 8.9 µg/mL) | 6 (≈ 4.11 µg/mL) | 6 (≈ 4.11 µg/mL) | 13 (≈ 8.9 µg/mL) | 13 (≈ 8.9 µg/mL) | 13 (≈ 8.9 µg/mL) | > 10 | –
6 | COc1ccc(CCC(=O)c2c(O)cc(O)c3c2OC(c2ccc(O)cc2)C(O)C3)cc1 (stereo in doubt; (+)-16) | 25 (≈ 10.9 µg/mL) | – | – | – | – | – | – | – | – | – | – | – | MIC (Staphylococcus aureus [5]): >50 µM; MIC (Staphylococcus aureus [6]): 50 µM (≈ 21.8 µg/mL); MIC (Staphylococcus aureus [9]): >50 µM; MIC (Staphylococcus aureus [3]): 50 µM (≈ 21.8 µg/mL); MIC (Staphylococcus aureus [4]): >50 µM
7 | GENTAMICIN | – | – | – | – | – | – | – | – | – | – | – | – | MIC (Staphylococcus aureus [1]): 0.03 µM; MIC (Staphylococcus aureus [5]): 0.05 µM; MIC (Staphylococcus aureus [6]): 0.04 µM; MIC (Staphylococcus aureus [9]): 0.08 µM; MIC (Staphylococcus aureus [10]): 0.05 µM; MIC (Staphylococcus aureus [2]): 0.07 µM; MIC (Staphylococcus aureus [3]): 0.09 µM; MIC (Staphylococcus aureus [11]): 0.07 µM; MIC (Staphylococcus aureus [4]): 0.07 µM
8 | COc1ccc(CCC(=O)c2c(O)cc(O)c3c2O[C@@H](c2ccc(O)cc2)CC3)cc1 | 25 (≈ 10.5 µg/mL) | 13 (≈ 5.47 µg/mL) | 13 (≈ 5.47 µg/mL) | 13 (≈ 5.47 µg/mL) | 25 (≈ 10.5 µg/mL) | 13 (≈ 5.47 µg/mL) | 25 (≈ 10.5 µg/mL) | 13 (≈ 5.47 µg/mL) | 13 (≈ 5.47 µg/mL) | 13 (≈ 5.47 µg/mL) | 25 (≈ 10.5 µg/mL) | > 10 | –
9 | O=C(CCc1ccccc1)c1c(O)cc(O)c(C/C=C/c2ccc(O)cc2)c1O | 6 (≈ 2.34 µg/mL) | 6 (≈ 2.34 µg/mL) | 6 (≈ 2.34 µg/mL) | 6 (≈ 2.34 µg/mL) | 6 (≈ 2.34 µg/mL) | 3 (≈ 1.17 µg/mL) | 50 (≈ 19.5 µg/mL) | 6 (≈ 2.34 µg/mL) | 3 (≈ 1.17 µg/mL) | 3 (≈ 1.17 µg/mL) | 6 (≈ 2.34 µg/mL) | > 10 | –
10 | O=C(CCc1ccccc1)c1c(O)c2c(c3c1OC(c1ccc(O)cc1)C(C/C=C/c1ccc(O)cc1)C3)OC(c1ccc(O)cc1)C(C/C=C/c1ccc(O)cc1)C2 (racemic; form 1) | – | > 50 | > 50 | > 50 | > 50 | > 50 | > 50 | > 50 | > 50 | > 50 | > 50 | – | IC50 [12]: 2.3 µM
11 | COc1ccc(CCC(=O)c2c(O)cc(O)c(C(c3ccc(O)cc3)C(C/C=C/c3ccc(O)cc3)COC(=O)/C=C/c3ccccc3)c2O)cc1 (racemic) | 25 (≈ 17.5 µg/mL) | > 50 | > 50 | > 50 | > 50 | > 50 | > 50 | > 50 | > 50 | > 50 | > 50 | > 10 | –
12 | COc1ccc(CCC(=O)c2c(O)cc(O)c3c2OC(c2ccc(O)cc2)C(O)C3)cc1 (stereo in doubt; (-)-16) | – | 50 (≈ 21.8 µg/mL) | 25 (≈ 10.9 µg/mL) | 25 (≈ 10.9 µg/mL) | – | – | 50 (≈ 21.8 µg/mL) | 25 (≈ 10.9 µg/mL) | > 50 | 50 (≈ 21.8 µg/mL) | 25 (≈ 10.9 µg/mL) | > 10 | MIC (Staphylococcus aureus [9]): 13 µM (≈ 5.67 µg/mL)
